The results in this text go back to ChEMBL document CHEMBL4002632, “Development of gallic acid formazans as novel enoyl acyl carrier protein reductase inhibitors for the treatment of tuberculosis” (Bioorg Med Chem Lett, 2017).

Series [1] relates to Mycobacterium tuberculosis. The experiment in a line: Antimycobacterial activity against Mycobacterium tuberculosis H37Rv ATCC 27294 by agar dilution method. It is filed as functional. In a few lines: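 Growth of M. tuberculosis H37Rv (ATCC27294) on agar dilution. Compounds at 50 to 0.78 μg/ml in duplicate. MIC taken as the lowest concentration giving complete growth inhibition. Isoniazid, ethambutol and ofloxacin served as references.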

Series [2] concerns Mycobacterium tuberculosis. The experiment in a line: Inhibition of Mycobacterium tuberculosis His6-tagged InhA expressed in Escherichia coli BL21 (DE3) assessed as decrease in NADH oxidation to NAD+ at 10 uM using 2-trans-decenoyl-CoA as substrate preincubated for 2 hrs followed by substrate and NADH addition measured for 1 min by spectrophotometric method relative to control. In a few lines: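 Recombinant MTB InhA expressed in E. coli and purified. DD-CoA reduction followed spectrophotometrically as NADH oxidation to NAD+. Fixed non-saturating NADH and DD-CoA, 1% DMSO. Compound at 10 μM; per cent inhibition relative to a no-inhibitor control, which set the maximal rate.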

Series [3] in a line: Inhibition of Mycobacterium tuberculosis His6-tagged InhA expressed in Escherichia coli BL21 (DE3) assessed as decrease in NADH oxidation to NAD+ using 2-trans-decenoyl-CoA as substrate preincubated for 2 hrs followed by substrate and NADH addition measured for 1 min by spectrophotometric method. In a few lines: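 Recombinant MTB InhA purified from E. coli. NADH oxidation during DD-CoA reduction read spectrophotometrically, with fixed non-saturating NADH and DD-CoA in 1% DMSO. IC50, the concentration halving enzyme velocity, determined for compounds giving over 50% inhibition at 10 μM.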

In series [4] the test system is Pseudomonas aeruginosa. The experiment in a line: Antibacterial activity against Pseudomonas aeruginosa at 50 to 100 ug/ml by cup plate agar diffusion method. It is filed as functional. In a few lines:
(§1)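 Tested at 50 and 100 μg/ml by cup-plate agar diffusion against E. coli, P. aeruginosa, S. aureus and B. subtilis.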

Series [5] can be described thus: Cytotoxicity against mouse RAW264.7 cells assessed as growth inhibition at 50 uM after 72 hrs by MTT assay relative to control. It is filed as cell-based. The following applies: read-out: GI. In a few lines: (§2)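 RAW 264.7 mouse macrophage line exposed to compound at 100 and 50 μM for 72 h. Viability by MTT conversion to formazan. Reported as per cent inhibition.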

The subject of series [6] is Bacillus subtilis. Description: Antibacterial activity against Bacillus subtilis at 50 to 100 ug/ml by cup plate agar diffusion method. It is filed as functional. In outline:
as §1

The nature of series [7]: Cytotoxicity against mouse RAW264.7 cells assessed as growth inhibition at 100 uM after 72 hrs by MTT assay relative to control. It is filed as cell-based. Conditions: read-out: GI. In a few lines: as §2
Series [8] concerns Staphylococcus aureus. Description: Antibacterial activity against Staphylococcus aureus at 50 to 100 ug/ml by cup plate agar diffusion method. In kind it is functional. In outline: as §1
The test system of series [9] is Escherichia coli. The experiment in a line: Antibacterial activity against Escherichia coli at 50 to 100 ug/ml by cup plate agar diffusion method. It is filed as functional. In outline: as §1
In series [10] the test system is Mycobacterium tuberculosis. Description: Antimycobacterial activity against Mycobacterium tuberculosis H37Rv-GFP infected in mouse RAW264.7 cells assessed as growth inhibition at 1 ug/ml after 5 days by confocal microscopic method. It is filed as functional, cell-based. In outline: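 Intracellular M. tuberculosis in mouse macrophages. Initial screen at 0.1, 1 and 10 µg/ml.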

Series [11] relates to Mycobacterium tuberculosis. Description: Antimycobacterial activity against Mycobacterium tuberculosis H37Rv-GFP infected in mouse RAW264.7 cells after 5 days by confocal microscopic method. It is filed as functional, cell-based. Conditions: RAW264.7, 120 h. In a few lines: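 Intracellular M. tuberculosis in mouse macrophages. After initial screening at 0.1, 1 and 10 µg/ml, six doses between 0.1 and 1.0 µg/ml were tested to derive IC50.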

Series [12] concerns Mycobacterium tuberculosis. Description: Stabilization of Mycobacterium tuberculosis InhA assessed as change in melting temperature by sypro orange dye-based differential scanning fluorimetry. In outline:
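Differential scanning fluorimetry of InhA with ligand versus native protein. Heated from 25 °C to 95 °C in 0.1 °C steps with SYPRO Orange. Tm shift taken relative to native protein.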

≈ marks a conversion by molar mass, not a printed value. Calls of active or inactive are those of the source. The rule behind the calls is not given here.

Regarding `CC[C@@H](CO)NCCN[C@@H](CC)CO` [ETHAMBUTOL], the MIC in series [1] came to 7.64 µM (≈ 1.56 µg/mL).
Consider `O=C(N/N=C(/N=N/c1ccccc1[N+](=O)[O-])c1ccccc1)c1cc(O)c(O)c(O)c1`, for which, in series [2], the inhibition turned out to be 62.3%. The IC50 in [3] amounted to 8.46 µM. For the same molecule, the result in [4], in series [6], in series [8] and in [9] was inactive. Moreover, the inhibition at 72 h, 50 µM in series [5] was determined as 2.11%. The MIC in [1] amounted to 14.8 µM (≈ 6.26 µg/mL). Moreover, the inhibition at 72 h, 100 µM in series [7] is 5.43%.
As to `O=C(N/N=C(/N=N/c1ccc(F)cc1)c1ccccc1)c1cc(O)c(O)c(O)c1`, in series [2], the inhibition was 87.1%. For the same molecule, the IC50 in series [3] worked out at 3.42 µM; in series [11] it was 0.62 µg/mL (≈ 1.57 µM). The outcome in [4], in [6], in series [8] and in series [9] was inactive. In addition, the inhibition at 72 h, 50 µM in series [5] worked out at 11.8%. This molecule also yielded an MIC in series [1] of 1.98 µM (≈ 0.78 µg/mL). In series [7], the inhibition at 72 h, 100 µM amounted to 23.7%. The “growth inhibition (GI)” value in [10] was “Active”.
In the case of `COc1ccccc1/N=N/C(=N/NC(=O)c1cc(O)c(O)c(O)c1)c1ccccc1`, the inhibition in series [2] was 71.7%. In addition, in series [3], the IC50 is 6.66 µM. Further, the result in [4], in [6], in [8] and in series [9] was inactive. For the same molecule, in [5], the inhibition at 72 h, 50 µM was 46.5%. For the same molecule, in series [1], the MIC stood at 4 µM (≈ 1.63 µg/mL). In addition, the inhibition at 72 h, 100 µM in series [7] came out at 52.7%.
Turning to `COc1ccc(/N=N/C(=N/NC(=O)c2cc(O)c(O)c(O)c2)c2ccccc2)cc1`, in series [2], the inhibition stood at 69.3%. Besides, the IC50 stood at 5.79 µM in [3] and 0.56 µg/mL (≈ 1.38 µM) in [11]. The outcome in series [4], in series [6], in [8] and in series [9] was inactive. Besides, the inhibition at 72 h, 50 µM in [5] amounted to 4.51%. For the same molecule, the MIC in [1] was 1.92 µM (≈ 0.781 µg/mL). Moreover, the inhibition at 72 h, 100 µM in series [7] turned out to be 15%. Besides, the “growth inhibition (GI)” value in [10] was “Active”.
As to `O=C(N/N=C(/N=N/c1ccc(Cl)cc1Cl)c1ccccc1)c1cc(O)c(O)c(O)c1`, in series [2], the inhibition worked out at 73.2%. The IC50 was 5.22 µM in series [3] and 0.35 µg/mL (≈ 0.786 µM) in series [11]. Besides, the outcome in [4], in [6], in series [8] and in series [9] was inactive. Also, the inhibition at 72 h, 50 µM in [5] was determined as 12.1%. For the same molecule, it took 1.75 µM (≈ 0.78 µg/mL) to inhibit growth in [1] (MIC). In addition, in [7], the inhibition at 72 h, 100 µM is 21.5%. For the same molecule, the “growth inhibition (GI)” value in series [10] was “Active”. The ΔTm in series [12] was determined as 2.8 °C.
In the case of `O=C(N/N=C(/N=N/c1ccccc1)c1ccccc1)c1cc(O)c(O)c(O)c1`, the inhibition in series [2] came out at 42.2%. The result in [4], in series [6], in series [8] and in series [9] was inactive. Also, in series [5], the inhibition at 72 h, 50 µM amounted to 13.6%. For the same molecule, the MIC in [1] came out at 38.1 µM (≈ 14.3 µg/mL). Also, the inhibition at 72 h, 100 µM in series [7] turned out to be 41.4%.
Consider `Cc1ccccc1/N=N/C(=N/NC(=O)c1cc(O)c(O)c(O)c1)c1ccccc1`, for which the inhibition in [2] was determined as 81.4%. Further, the IC50 in [3] amounted to 3.32 µM. For the same molecule, the outcome in [4], in series [6], in series [8] and in [9] was inactive. The inhibition at 72 h, 50 µM in series [5] was 32.7%. The molecule further registered an MIC in series [1] of 15.4 µM (≈ 6.01 µg/mL). For the same molecule, the inhibition at 72 h, 100 µM in series [7] was determined as 41.5%.
As for `O=C(N/N=C(/N=N/c1ccccc1Cl)c1ccccc1)c1cc(O)c(O)c(O)c1`, the inhibition in [2] is 57.1%. Moreover, in series [3], the IC50 was 9.16 µM. For the same molecule, the outcome in [4], in series [6], in series [8] and in [9] was inactive. In addition, in series [5], the inhibition at 72 h, 50 µM was found to be 24.5%. Also, the MIC in series [1] stood at 15.2 µM (≈ 6.25 µg/mL). In addition, the inhibition at 72 h, 100 µM in series [7] came to 32.6%.
`NNC(=O)c1ccncc1` [ISONIAZID] showed an MIC in series [1] of 0.72 µM (≈ 0.0987 µg/mL).
Consider `CC1COc2c(N3CCN(C)CC3)c(F)cc3c(=O)c(C(=O)O)cn1c23` (stereo not given) [OFLOXACIN], for which, in series [1], the lowest concentration to inhibit growth (MIC) was 2.16 µM (≈ 0.781 µg/mL).
Turning to `O=C(N/N=C(/N=N/c1ccc([N+](=O)[O-])cc1)c1ccccc1)c1cc(O)c(O)c(O)c1`, the inhibition in [2] amounted to 57.1%. Further, the IC50 in series [3] was found to be 8.16 µM. Besides, the result in series [4], in series [6], in series [8] and in series [9] was inactive. For the same molecule, the inhibition at 72 h, 50 µM in series [5] came to 11.1%. In series [1], this molecule gave an MIC of 7.42 µM (≈ 3.13 µg/mL). Moreover, the inhibition at 72 h, 100 µM in series [7] worked out at 34.6%.
